Experimental findings from ChEMBL document CHEMBL1799919, “Design, synthesis, biological evaluation, and structure-activity relationships of substituted phenyl 4-(2-oxoimidazolidin-1-yl)benzenesulfonates as new tubulin inhibitors mimicking combretastatin A-4” (J Med Chem, 2011) are described below.

Active and inactive are the calls of the source. The calls are words filed in the database; no cut-off is given here.

The subject of assay [1] is M21. Description: Antiproliferative activity against human M21 cells after 48 hrs by sulforhodamine B assay. Format: functional, cell-based. The note with it: M21, 48 h. On the technique in general: The SRB assay estimates cell density from bound dye.
In assay [2] the test system is M21. Description: Cell cycle arrest in human M21 cells assessed as accumulation at G0/G1 phase at 5 times IC50 after 24 hrs using propidium iodide staining by flow cytometric analysis (reference value: 61%). In kind it is functional.
The test system of assay [3] is M21. Briefly: Disruption of cytoskeleton microtubule structure of human M21 cells at 5 times IC50 after 16 hrs by indirect immunofluorescence assay. Format: functional, cell-based. The method in brief:
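Fixed in 3.7% formaldehyde, permeabilized with saponin, and stained with anti-β-tubulin (TUB 2.1), Alexa-488 secondary and DAPI. Microtubule structure scored by fluorescence microscopy.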

The subject of the next assay is MCF7. Briefly: Antiproliferative activity against human MCF7 cells after 48 hrs by sulforhodamine B assay. In kind it is functional, cell-based. The note with it: MCF7, 48 h.
The test system of another assay is MDA-MB-231. Description: Displacement of N,N'-ethylenebis(iodoacetamide) from colchicine-binding site of beta-tubulin in human MDA-MB-231 cells at 1000 times IC50 preincubated for after 2 hrs before N,N'-ethylenebis(iodoacetamide) addition measured after 1.5 hrs by chemiluminescence assay. Format: cell-based. In outline: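 EBI (100 μM final) added for 1.5 h at 37 °C; controls received 0.5% DMSO. Lysates (20 μg protein) run on 10% SDS-PAGE and blotted with anti-β-tubulin (TUB 2.1). β-tubulin–EBI adduct band detected by ECL.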

In assay [4] the test system is M21. Description: Cell cycle arrest in human M21 cells assessed as accumulation at G2/M phase at 5 times IC50 after 24 hrs using propidium iodide staining by flow cytometric analysis (reference value: 9%). Format: functional.
Assay [5] concerns M21. Briefly: Cell cycle arrest in human M21 cells assessed as accumulation at S phase at 5 times IC50 after 24 hrs using propidium iodide staining by flow cytometric analysis (reference value: 30%). Format: functional. A general note: A flow cytometer gives signals particle by particle.
For another assay, the system named is HT-29. Briefly: Antiproliferative activity against human HT-29 cells after 48 hrs by sulforhodamine B assay. Format: functional, cell-based. The note with it: HT-29, 48 h.

For orientation: IC50 means the concentration needed to halve the response being measured. Higher therefore signals lower potency. For the compound `O=C1NCCN1c1ccc(S(=O)(=O)Oc2ccccc2Cl)cc1`, the values for the IC50 in the assay with M21 [1], with MCF7 and with HT-29 were 45 nM, 73 nM and 66 nM, respectively. The values for the Activity in the assay on M21 [2], in the assay on M21 [4] and in the assay with M21 [5] were 2%, 83% and 15%, respectively. Further, the outcome in the assay on M21 [3] was Active. For the same compound, in the assay on MDA-MB-231, the inhibition entry was “Active”.

Regarding `COc1cc(OS(=O)(=O)c2ccc(N3CCCNC3=O)cc2)cc(OC)c1OC`, the IC50 turned out to be 240 nM in the assay on M21 [1], 730 nM in the assay on MCF7 and 490 nM with HT-29.

Regarding `CCC(C)c1ccc(OS(=O)(=O)c2ccc(N3CCNC3=O)cc2)cc1` (centres undefined), the IC50 was found to be 830 nM in the assay on M21 [1], 920 nM with MCF7 and 780 nM with HT-29.

On to `O=C1NCCN1c1ccc(S(=O)(=O)Oc2ccc(O)cc2)cc1`, for which the IC50 in the assay on M21 [1], with MCF7 and in the assay with HT-29 was greater than 1000 nM in each case.

Turning to `COc1ccccc1OS(=O)(=O)c1ccc(N2CCNC2=O)cc1`, the IC50 in the assay on M21 [1] came to 130 nM; in the assay on MCF7, 220 nM; in the assay with HT-29, 180 nM.

Regarding `O=C1NCCCN1c1ccc(S(=O)(=O)Oc2c(Cl)cc(Cl)cc2Cl)cc1`, the IC50 in the assay on M21 [1], in the assay on MCF7 and with HT-29 was greater than 1000 nM throughout.

`Cc1ccc(OS(=O)(=O)c2ccc(N3CCNC3=O)cc2)cc1`: the IC50 came out at 93 nM with M21 [1], 150 nM with MCF7 and 120 nM in the assay with HT-29. Also, the Activity with M21 [2] amounted to 32%; with M21 [4], 55%; in the assay with M21 [5] it was 13%. Moreover, in the assay with M21 [3], the result was Active. Moreover, in the assay with MDA-MB-231, the inhibition entry was “inactive”.

`O=C1NCCN1c1ccc(S(=O)(=O)Oc2cc(F)cc(F)c2)cc1`: the IC50 was 15 nM in the assay with M21 [1], 47 nM with MCF7 and 36 nM in the assay with HT-29. For the same compound, the results for the Activity in the assay with M21 [2], in the assay with M21 [4] and in the assay on M21 [5] were 12%, 59% and 29%, respectively. Also, in the assay with M21 [3], the outcome was Active. In the assay on MDA-MB-231, the inhibition entry is “Active”.

As to `O=C1NCCN1c1ccc(S(=O)(=O)Oc2cc(Cl)c(Cl)cc2Cl)cc1`, the IC50 came to 31 nM with M21 [1], 30 nM in the assay on MCF7 and 30 nM with HT-29. In addition, the figures for the Activity in the assay with M21 [2], in the assay with M21 [4] and in the assay with M21 [5] were 1%, 99% and 0%, respectively. In addition, the result in the assay on M21 [3] was Active. Besides, the inhibition entry in the assay with MDA-MB-231 was “Active”.

Consider `Cc1ccc(OS(=O)(=O)c2ccc(N3CCCNC3=O)cc2)cc1`, for which the IC50 with M21 [1] was greater than 1000 nM; in the assay on MCF7 it was greater than 1000 nM; with HT-29, 720 nM.

For `O=C1NCCN1c1ccc(S(=O)(=O)Oc2c(F)c(F)c(F)c(F)c2F)cc1`, the IC50 is 220 nM in the assay with M21 [1], 320 nM in the assay on MCF7 and 340 nM in the assay on HT-29.

For `CCOc1ccc(OS(=O)(=O)c2ccc(N3CCNC3=O)cc2)cc1`, the results for the IC50 in the assay on M21 [1], in the assay with MCF7 and in the assay on HT-29 were 39 nM, 56 nM and 44 nM, respectively. Moreover, the Activity with M21 [2] came to 2%; in the assay on M21 [4], 75%; in the assay with M21 [5], 23%. In the assay with M21 [3], the result was Active.

On to `O=C1NCCN1c1ccc(S(=O)(=O)Oc2ccccn2)cc1`, for which the results for the concentration for half-maximal inhibition (IC50) with M21 [1], with MCF7 and in the assay on HT-29 were 290 nM, 770 nM and 480 nM, respectively.

For `O=C(NCCCl)Nc1cccc(CCCCCO)c1`, the IC50 in the assay on M21 [1] came out at 230 nM; with MCF7, 420 nM; in the assay on HT-29, 150 nM. Also, the Activity is on record as 1% in the assay with M21 [2], 88% in the assay on M21 [4] and 11% in the assay with M21 [5]. Besides, the result in the assay on M21 [3] was Active.

Take `CCc1ccc(OS(=O)(=O)c2ccc(N3CCNC3=O)cc2)cc1`: the IC50 with M21 [1] came out at 120 nM; in the assay on MCF7 it was 190 nM; in the assay on HT-29, 150 nM.

Take `O=C1NCCN1c1ccc(S(=O)(=O)Oc2cccc([N+](=O)[O-])c2)cc1`: the IC50 in the assay with M21 [1] came to 48 nM; with MCF7, 60 nM; in the assay with HT-29, 100 nM. The results for the Activity in the assay on M21 [2], with M21 [4] and in the assay on M21 [5] were 56%, 31% and 13%, respectively. For the same compound, in the assay with M21 [3], the outcome was Active. In the assay on MDA-MB-231, the inhibition result is “Active”.

Take `O=C1NCCN1c1ccc(S(=O)(=O)Oc2ccc(-n3ccnc3)cc2)cc1`: the IC50 with M21 [1], with MCF7 and in the assay on HT-29 was greater than 1000 nM each time.

For `O=C1NCCN1c1ccc(S(=O)(=O)Oc2ccc(Cl)cc2)cc1`, the figures for the IC50 in the assay with M21 [1], in the assay on MCF7 and in the assay on HT-29 were 58 nM, 88 nM and 87 nM, respectively. For the same compound, the Activity in the assay on M21 [2] came to 0%; in the assay with M21 [4], 100%; with M21 [5] it was 0%. Moreover, the result with M21 [3] was Active. In addition, the inhibition result with MDA-MB-231 is “Active”.

On to `O=C1NCCN1c1ccc(S(=O)(=O)Oc2ccc([N+](=O)[O-])cc2)cc1`, for which the figures for the IC50 with M21 [1], with MCF7 and with HT-29 were 570 nM, greater than 1000 nM and greater than 1000 nM, respectively.

As for `O=C1NCCN1c1ccc(S(=O)(=O)Oc2c(Cl)cc(Cl)cc2Cl)cc1`, the results for the IC50 with M21 [1], with MCF7 and in the assay on HT-29 were 120 nM, 170 nM and 110 nM, respectively.

`CCCCOc1ccc(OS(=O)(=O)c2ccc(N3CCNC3=O)cc2)cc1`: the IC50 in the assay with M21 [1] was 530 nM; in the assay on MCF7, 890 nM; in the assay with HT-29, 540 nM.

On to `Cc1cc(OS(=O)(=O)c2ccc(N3CCNC3=O)cc2)ccc1N`, for which the IC50 in the assay on M21 [1] was determined as 360 nM; in the assay with MCF7 it was 600 nM; in the assay on HT-29, 670 nM.

Take `CCCc1ccccc1OS(=O)(=O)c1ccc(N2CCCNC2=O)cc1`: the IC50 with M21 [1], with MCF7 and in the assay on HT-29 was greater than 1000 nM in each case.

As to `Cc1cc(OS(=O)(=O)c2ccc(N3CCNC3=O)cc2)ccc1[N+](=O)[O-]`, the IC50 in the assay on M21 [1] was 100 nM; with MCF7, 180 nM; with HT-29 it was 140 nM.

As for `COc1cccc(OS(=O)(=O)c2ccc(N3CCCNC3=O)cc2)c1`, the IC50 in the assay with M21 [1], with MCF7 and in the assay on HT-29 was greater than 1000 nM throughout.

Take `CCc1ccccc1OS(=O)(=O)c1ccc(N2CCCNC2=O)cc1`: the IC50 with M21 [1], in the assay with MCF7 and with HT-29 was greater than 1000 nM in each case.

For the compound `O=C1NCCN1c1ccc(S(=O)(=O)Oc2ccc(I)cc2)cc1`, the IC50 with M21 [1] turned out to be 110 nM; in the assay with MCF7, 210 nM; in the assay with HT-29, 150 nM.

Consider `O=C1NCCCN1c1ccc(S(=O)(=O)Oc2cc(Cl)c(Cl)cc2Cl)cc1`, for which the IC50 in the assay with M21 [1], in the assay on MCF7 and in the assay with HT-29 was greater than 1000 nM in each case.

In the case of `O=C1NCCN1c1ccc(S(=O)(=O)Oc2ccccc2[N+](=O)[O-])cc1`, the IC50 with M21 [1] is 150 nM; with MCF7 it was 270 nM; with HT-29, 190 nM.

For the compound `Cc1cccc(OS(=O)(=O)c2ccc(N3CCCNC3=O)cc2)c1`, the IC50 in the assay on M21 [1], with MCF7 and with HT-29 was greater than 1000 nM throughout.

Consider `O=C1NCCCN1c1ccc(S(=O)(=O)Oc2ccc(Cl)cc2)cc1`, for which the IC50 with M21 [1], in the assay on MCF7 and with HT-29 was greater than 1000 nM throughout.

On to `Nc1ccc(OS(=O)(=O)c2ccc(N3CCNC3=O)cc2)cc1`, for which the half-maximal inhibitory concentration (IC50) in the assay with M21 [1] is 920 nM; with MCF7, greater than 1000 nM; in the assay on HT-29, greater than 1000 nM.

On to `O=C1NCCN1c1ccc(S(=O)(=O)Oc2ccccc2)cc1`, for which the IC50 with M21 [1], in the assay on MCF7 and in the assay on HT-29 was greater than 1000 nM each time.

For the compound `Cc1ccccc1OS(=O)(=O)c1ccc(N2CCCNC2=O)cc1`, the IC50 with M21 [1], in the assay on MCF7 and with HT-29 was greater than 1000 nM each time.

As for `O=C1NCCCN1c1ccc(S(=O)(=O)Oc2cccc(F)c2)cc1`, the IC50 in the assay on M21 [1], in the assay on MCF7 and with HT-29 was greater than 1000 nM in each case.

On to `Cc1ccc2cccc(OS(=O)(=O)c3ccc(N4CCNC4=O)cc3)c2n1`, for which the IC50 with M21 [1] amounted to 130 nM; in the assay on MCF7 it was 330 nM; with HT-29 it was 180 nM.

`CC(C)(C)[Si](C)(C)Oc1ccc(OS(=O)(=O)c2ccc(N3CCNC3=O)cc2)cc1`: the IC50 in the assay on M21 [1], in the assay with MCF7 and in the assay on HT-29 was greater than 1000 nM throughout.

Consider `Cc1ccc(OS(=O)(=O)c2ccc(N3CCCNC3=O)cc2)c(C)c1`, for which the IC50 in the assay on M21 [1], in the assay on MCF7 and in the assay on HT-29 was greater than 1000 nM in each case.

On to `O=C1NCCCN1c1ccc(S(=O)(=O)Oc2ccc(F)cc2)cc1`, for which the IC50 in the assay with M21 [1], in the assay with MCF7 and with HT-29 was greater than 1000 nM throughout.

With `O=C1NCCN1c1ccc(S(=O)(=O)Oc2ccncc2)cc1`, the IC50 in the assay with M21 [1], with MCF7 and in the assay on HT-29 was greater than 1000 nM in each case.

For `CN(C)c1ccc(OS(=O)(=O)c2ccc(N3CCNC3=O)cc2)cc1`, the figures for the IC50 in the assay with M21 [1], in the assay on MCF7 and with HT-29 were 350 nM, 500 nM and 430 nM, respectively.

Regarding `Nc1cccc(OS(=O)(=O)c2ccc(N3CCNC3=O)cc2)c1`, the results for the IC50 in the assay on M21 [1], with MCF7 and in the assay with HT-29 were 170 nM, 270 nM and 1000 nM, respectively.
